The results in this text go back to ChEMBL document CHEMBL1154792, “chi-Conopeptide pharmacophore development: toward a novel class of norepinephrine transporter inhibitor (Xen2174) for pain” (J Med Chem, 2009).

The structures appear in SMILES notation. Activity calls are given as the source filed them.

What is called pIC50 is the IC50 on a negative log10 scale, so that one unit is a factor of ten. Low readings indicate a large IC50, high ones a small IC50. By IC50 is commonly meant the concentration at which inhibition is half-maximal. A high value points to a need for much substance.

The nature of data set [1]: Displacement of [3H]nisoxetine from rat NET expressed in COS7 cells. The format is cell-based. As to conditions: cos-7. A general note: Loss of bound radioactivity is the signal in a displacement assay; it reports binding, not function.
The subject of data set [2] is Rattus norvegicus. Briefly: Antiallodynic activity in CCI rat pain model assessed as efficayin ipsilateral hind paw withdrawal threshold at 1 nM, iv after 3 hrs. The format is functional, organism-based. The method in brief:
(§1)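 Unilateral chronic constriction injury of the sciatic nerve in rats. At 14 days post-surgery, a single bolus was given via a chronically implanted intrathecal cannula; morphine and vehicle were comparators. Mechanical allodynia was measured with calibrated von Frey filaments as paw withdrawal threshold in the ipsilateral hindpaw, relative to the pre-dose value. Three animals per analogue; dose chosen from NET potency.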

Data set [3] is filed under the species Rattus norvegicus. Briefly: Toxicity in CCI rat pain model assessed as side effects. The format is organism-based. As to conditions: in vivo. The method in brief: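 Rats with unilateral sciatic chronic constriction injury received a single intrathecal bolus via an implanted cannula 14 days after surgery, with morphine and vehicle as comparators. Compound-related behavioural observations were recorded alongside von Frey paw-withdrawal testing. Three animals per analogue.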

For data set [4], the target named is T1, Sodium-dependent noradrenaline transporter (Homo sapiens, UniProt P23975). Put plainly: Inhibition of human NET expressed in COS7 cells assessed as inhibition of [3H]norepinephrine uptake at 1 uM. The format is cell-based. As to conditions: COS-7.
In data set [5] the target is T1, Sodium-dependent noradrenaline transporter. Put plainly: Displacement of [3H]nisoxetine from human NET expressed in COS7 cells. Format: cell-based, COS-7. Summed up: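 Membranes from COS-7 cells transfected with human NET were incubated with [3H]nisoxetine (4.3 nM) with or without peptide (1 nM to 100 μM, triplicate) for 1 h at RT. Filter-retained radioactivity was counted by liquid scintillation, and values are given as pIC50. Data are means of 2–5 experiments in triplicate; peptide concentration was set by calibrated HPLC at 214 nm.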

Data set [6] shares this target. As to conditions: COS-7.
Data set [7] concerns COS-7. Put plainly: Inhibition of rat NET expressed in COS7 cells assessed as inhibition of [3H]norepinephrine uptake. The format is cell-based.
Data set [8] relates to Rattus norvegicus. Briefly: Antiallodynic activity in CCI rat pain model assessed as efficayin ipsilateral hind paw withdrawal threshold at 0.2 nM, iv. Format: functional, organism-based. The method in brief: as §1

T1 sequence (P23975 whole entry): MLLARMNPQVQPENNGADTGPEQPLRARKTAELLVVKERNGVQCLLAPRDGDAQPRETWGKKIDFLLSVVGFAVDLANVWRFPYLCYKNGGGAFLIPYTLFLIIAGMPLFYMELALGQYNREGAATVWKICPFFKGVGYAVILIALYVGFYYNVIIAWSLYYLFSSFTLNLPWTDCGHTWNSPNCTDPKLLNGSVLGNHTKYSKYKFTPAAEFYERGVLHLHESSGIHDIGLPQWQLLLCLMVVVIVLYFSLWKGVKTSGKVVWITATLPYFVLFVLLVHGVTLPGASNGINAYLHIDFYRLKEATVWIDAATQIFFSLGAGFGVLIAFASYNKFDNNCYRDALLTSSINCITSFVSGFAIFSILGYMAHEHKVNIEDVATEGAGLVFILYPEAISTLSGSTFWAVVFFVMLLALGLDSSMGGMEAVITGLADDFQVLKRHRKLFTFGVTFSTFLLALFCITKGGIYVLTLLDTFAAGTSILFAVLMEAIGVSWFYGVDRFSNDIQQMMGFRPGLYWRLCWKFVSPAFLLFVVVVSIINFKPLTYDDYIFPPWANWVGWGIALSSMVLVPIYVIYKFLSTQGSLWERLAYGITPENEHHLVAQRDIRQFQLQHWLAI

In turn, `CC(C)C[C@@H]1NC(=O)[C@H](CCCCN)NC(=O)[C@H](Cc2ccc(O)cc2)NC(=O)CNC(=O)[C@@H]2CSSC[C@H](NC1=O)C(=O)N[C@@H](Cc1cnc[nH]1)C(=O)N1CC[C@H](O)[C@H]1C(=O)N[C@H](C(=O)O)CSSC[C@H](NC(=O)[C@@H](NC(=O)CNC(=O)[C@@H]1CCC(=O)N1)C(C)C)C(=O)N2` displayed a negative-log IC50 (pIC50) in data set [1] of 6.67. Besides, the result in data set [2] and in data set [4] was Active. In addition, the Activity result in data set [3] is recorded as “Toxic”. The IC50 in data set [5] was 0.182 µM. The logEC50 is -6.74 in data set [6] and -6.67 in data set [7].
On to `CC(C)C[C@@H]1NC(=O)[C@H](CCCCN)NC(=O)[C@H](Cc2ccc(O)cc2)NC(=O)CNC(=O)[C@@H]2CSSC[C@H](NC1=O)C(=O)N[C@@H](Cc1cnc[nH]1)C(=O)N1CC[C@H](O)[C@H]1C(=O)N[C@H](C(=O)O)CSSC[C@H](NC(=O)[C@@H](NC(=O)CNC(=O)[C@H](CC(N)=O)NC(=O)[C@@H](N)CCc1ccccc1)C(C)C)C(=O)N2`, for which the result in data set [8] was Active. Also, the Activity entry in data set [3] is given as “Toxic”.
